# The source made the active and inactive calls. The rule behind the calls is not given here.
# Assays:
# [1] = target: T1, D(4) dopamine receptor (Homo sapiens) (UniProt P21917); assay: In vitro efficacy tested on human D4.4 receptor were coexpressed with GRqo5 in HEK293 cells using FLIPR assay (Efficacy relative to 10 uM dopamine); type: cell-based
# T1 sequence (whole entry): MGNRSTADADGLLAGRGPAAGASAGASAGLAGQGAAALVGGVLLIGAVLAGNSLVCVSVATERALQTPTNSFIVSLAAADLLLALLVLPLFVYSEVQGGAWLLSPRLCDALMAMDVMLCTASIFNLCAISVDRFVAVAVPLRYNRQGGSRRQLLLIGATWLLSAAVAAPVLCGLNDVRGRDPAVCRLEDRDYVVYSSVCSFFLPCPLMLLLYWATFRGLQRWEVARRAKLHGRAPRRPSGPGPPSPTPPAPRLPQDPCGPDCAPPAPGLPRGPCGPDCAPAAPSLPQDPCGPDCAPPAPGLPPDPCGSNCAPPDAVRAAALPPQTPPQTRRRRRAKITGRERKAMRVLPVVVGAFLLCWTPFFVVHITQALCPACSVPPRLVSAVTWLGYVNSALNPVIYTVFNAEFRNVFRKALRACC
# Method in brief: (§1)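 HEK293 cells coexpressing human D4.4 receptor and Gαqo5, plated at 20 000 cells/well and grown 2 days. Loaded 1 h at 23 °C with 4 µM Fluo-4 plus 0.04% Pluronic F-127 in DPBS, washed four times. Compound added, fluorescence read over 3 min.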
# [2] = target: T1, D(4) dopamine receptor (Homo sapiens); assay: In vitro efficacy tested on human Dopamine receptor D4.4 were co-expressed with GRqo5 in HEK293 cells using FLIPR assay (Efficacy relative to 10 uM dopamine); type: cell-based; method in brief: as §1
# [3] = system: Rattus norvegicus; assay: In vivo maximal effective dose tested in rats for erection 60 min after subcutaneous administration; type: functional
# Method in brief: (§2)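 Conscious male Wistar rats, adapted 60 min to a dim red-lit room, tested between 9:00 a.m. and 3:00 p.m. Dosed subcutaneously, then caged singly and observed directly for 60 min. Percent incidence is the share of animals with one or more erections; 8–30 animals per group. Maximally effective dose is the dose giving peak incidence, with significance versus control.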
# [4] = system: Rattus norvegicus; assay: In vivo maximal penile erection in rats 60 min after subcutaneous administration; type: functional; method in brief: as §2
# [5] = target: T2, D(4) dopamine receptor (Homo sapiens, UniProt P21917); assay: In vitro EC50 tested on HEK293 cells co-transfected with human Dopamine receptor D4.4 using FLIPR assay; type: cell-based; method in brief: as §1
# T2 sequence (P21917 whole entry): T1 sequence (whole entry)
# [6] = target: T2, D(4) dopamine receptor; assay: In vitro inhibitory concentration tested on human D4.4 receptor in HEK293 cells using FLIPR assay; type: cell-based
# [7] = target: T2, D(4) dopamine receptor; assay: In vitro binding affinity tested on HEK293 cells co-transfected with human D4.4 receptor using [3H]spiperone as a radioligand […]; type: cell-based
# Method in brief: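 Competition binding to membranes from HEK-293 cells transfected with human D4.4, stored at −80 °C. Radioligand was 0.1 nM [3H]-spiperone, incubated 2 h in 50 mM Tris-HCl pH 7.4 with 5 mM KCl, 120 mM NaCl, 5 mM MgCl2 and 1 mM EDTA. Compounds were in buffer with 0.1% ascorbic acid. Samples were filtered through glass fibre and washed three times with cold Tris. Bound radioactivity was counted by scintillation to give Ki.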
# [8] = target: D(2) dopamine receptor (Rattus norvegicus) (UniProt P61169); assay: In vitro efficacy tested on rat Dopamine receptor D2 were co-expressed with GRqo5 in HEK293 cells using FLIPR assay (Efficacy relative to 10 uM dopamine); type: cell-based
# [9] = target: T3, D(4) dopamine receptor (Rattus norvegicus, UniProt P30729); assay: In vitro effective concentration tested on HEK293 cells co-transfected with rat Dopamine receptor D4 using FLIPR assay; type: cell-based
# T3 sequence (P30729 whole entry): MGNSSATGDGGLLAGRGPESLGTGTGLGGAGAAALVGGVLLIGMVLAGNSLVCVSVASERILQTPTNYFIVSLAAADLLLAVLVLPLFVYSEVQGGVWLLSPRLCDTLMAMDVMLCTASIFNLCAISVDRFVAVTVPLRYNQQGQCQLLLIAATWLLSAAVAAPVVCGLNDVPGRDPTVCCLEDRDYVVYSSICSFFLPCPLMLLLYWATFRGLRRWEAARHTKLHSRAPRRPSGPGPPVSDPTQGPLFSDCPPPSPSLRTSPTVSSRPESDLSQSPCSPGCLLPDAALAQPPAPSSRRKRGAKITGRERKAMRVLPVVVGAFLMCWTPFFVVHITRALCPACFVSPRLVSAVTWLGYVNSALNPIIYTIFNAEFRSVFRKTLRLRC
# [10] = target: T2, D(4) dopamine receptor; assay: In vitro effective concentration tested on HEK293 cells co-transfected with human D4.4 receptor using FLIPR assay; type: cell-based
# Method in brief: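 Human D4.4 receptor co-expressed with Gαqo5 in HEK293 cells, plated at 20 000 cells/well and grown 2 days. Loaded with 4 µM Fluo-4 and 0.04% Pluronic F-127 in DPBS with glucose and pyruvate for 1 h at 23 °C, then washed. Compound added and fluorescence read over 3 min on FLIPR. […] EC50 is the concentration giving half-maximal response.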
# Chain of D(2) dopamine receptor (Rattus norvegicus) (P61169 whole entry): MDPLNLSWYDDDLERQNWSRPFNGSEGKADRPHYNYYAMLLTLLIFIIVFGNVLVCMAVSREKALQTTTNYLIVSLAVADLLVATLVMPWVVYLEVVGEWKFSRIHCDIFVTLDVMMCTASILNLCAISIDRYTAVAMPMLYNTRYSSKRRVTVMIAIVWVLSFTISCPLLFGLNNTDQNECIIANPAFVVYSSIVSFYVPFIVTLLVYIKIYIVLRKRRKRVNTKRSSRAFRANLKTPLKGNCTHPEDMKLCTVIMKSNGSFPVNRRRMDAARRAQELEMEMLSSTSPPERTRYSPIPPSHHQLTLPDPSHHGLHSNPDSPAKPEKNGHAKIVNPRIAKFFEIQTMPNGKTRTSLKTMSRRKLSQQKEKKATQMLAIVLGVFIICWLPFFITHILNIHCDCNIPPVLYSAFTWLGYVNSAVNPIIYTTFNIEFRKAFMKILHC
SMILES,Efficacy [1],Efficacy [2] [%],EC50 [5] [nM],also measured
Oc1ccccc1N1CCN(Cc2nc3ccccc3[nH]2)CC1,inactive,,,
CC(C)n1c(CN2CCN(c3ccccn3)CC2)nc2ccccc21,inactive,,,
Brc1cc(Br)c2[nH]c(CN3CCN(c4ccccn4)CC3)nc2c1,,37,416,Effective dose [3]: 0.03 µM/kg; Activity [4]: 60%
CSc1ccccc1N1CCN(Cc2nc3ccccc3[nH]2)CC1,,42,86,
COc1ccccc1N1CCN(Cc2nc3ccccc3[nH]2)CC1,,48,12.4,Effective dose [3]: 0.01 µM/kg; Activity [4]: 60%
Clc1cccnc1N1CCN(Cc2nc3ccccc3[nH]2)CC1,inactive,,,
Clc1ccc(N2CCN(Cc3nc4ccccc4[nH]3)CC2)nn1,inactive,,,
CCn1c(CN2CCN(c3ccccn3)CC2)nc2ccccc21,inactive,,,
Cc1ccc(C)c(N2CCN(Cc3nc4ccccc4[nH]3)CC2)c1,,,,IC50 [6]: 1 nM; Ki [7]: 3.8 nM
COc1ccccc1C1CCN(Cc2nc3ccccc3[nH]2)CC1,,34,100,
Clc1ccccc1N1CCN(Cc2nc3ccccc3[nH]2)CC1,,39,7.2,
Oc1ccc(N2CCN(Cc3nc4ccccc4[nH]3)CC2)nn1,inactive,,,
Cc1ccc(N2CCN(Cc3nc4ccccc4[nH]3)CC2)cc1C,,,,IC50 [6]: 5 nM; Ki [7]: 1.5 nM
Cc1cccc(N2CCN(Cc3nc4ccccc4[nH]3)CC2)n1,,36,36.2,Effective dose [3]: 0.03 µM/kg; Activity [4]: 62%
CCOc1ccccc1N1CCN(Cc2nc3ccccc3[nH]2)CC1,,31,25,
CN(C)C(=O)n1c(CN2CCN(c3ccccn3)CC2)nc2ccccc21,inactive,,,
c1ccc(C2CCN(Cc3nc4ccccc4[nH]3)CC2)nc1,,51,14,
O=[N+]([O-])c1cccnc1N1CCN(Cc2nc3ccccc3[nH]2)CC1,inactive,,,
NCCc1ccc(O)c(O)c1 [DOPAMINE],,,,Efficacy [8]: 100%; EC50 [9]: 2.4 nM
COc1ccc2[nH]c(CN3CCN(c4ccccn4)CC3)nc2c1,inactive,,,
c1cnnc(N2CCN(Cc3nc4ccccc4[nH]3)CC2)c1,inactive,,,
O=C(N1CCCC1)n1c(CN2CCN(c3ccccn3)CC2)nc2ccccc21,inactive,,,

SMILES,Efficacy [1],Efficacy [2] [%],EC50 [5] [nM],also measured
Fc1ccccc1N1CCN(Cc2nc3ccccc3[nH]2)CC1,,42,14.7,Effective dose [3]: 0.01 µM/kg; Activity [4]: 70%
c1ccc(Cn2c(CN3CCN(c4ccccn4)CC3)nc3ccccc32)cc1,inactive,,,
FC(F)(F)c1ccnc(N2CCN(Cc3nc4ccccc4[nH]3)CC2)n1,inactive,,,
C1=C(c2ccccc2)CCN(Cc2nc3ccccc3[nH]2)C1,,48,,EC50 [10]: 228 nM
Cc1cccc(C)c1N1CCN(Cc2nc3ccccc3[nH]2)CC1,inactive,,,
c1ccc(Cc2ccccc2N2CCN(Cc3nc4ccccc4[nH]3)CC2)nc1,inactive,,,
CN1CCc2cccc3c2[C@H]1Cc1ccc(O)c(O)c1-3 [APOMORPHINE],,,,Efficacy [8]: 103%; EC50 [9]: 5.5 nM; Effective dose [3]: 0.1 µM/kg; Activity [4]: 91%
N#Cc1cccnc1N1CCN(Cc2nc3ccccc3[nH]2)CC1,,50,13.9,
N#Cc1ccccc1N1CCN(Cc2nc3ccccc3[nH]2)CC1,,46,14.6,Effective dose [3]: 0.003 µM/kg; Activity [4]: 65%
O=[N+]([O-])c1ccccc1N1CCN(Cc2nc3ccccc3[nH]2)CC1,,40,3.9,
CCc1ccccc1N1CCN(Cc2nc3ccccc3[nH]2)CC1,inactive,,,
Fc1cccnc1N1CCN(Cc2nc3ccccc3[nH]2)CC1,,27,24,Effective dose [3]: 0.01 µM/kg; Activity [4]: 75%
C[C@H]1CN(c2ccccn2)CCN1Cc1nc2ccccc2[nH]1,,43,52,
C1=C(c2ccccn2)CCN(Cc2nc3ccccc3[nH]2)C1,,63,,EC50 [10]: 11 nM; Effective dose [3]: 0.03 µM/kg; Activity [4]: 75%
Cn1c(CN2CCN(c3ccccn3)CC2)nc2ccccc21,inactive,,,
CCc1cnc(N2CCN(Cc3nc4ccccc4[nH]3)CC2)nc1,inactive,,,
Fc1ccc2[nH]c(CN3CCN(c4ccccn4)CC3)nc2c1,,57,8,Effective dose [3]: 0.01 µM/kg; Activity [4]: 75%
C[C@@H]1CN(c2ccccn2)CCN1Cc1nc2ccccc2[nH]1,,34,64,
CS(=O)(=O)c1cccnc1N1CCN(Cc2nc3ccccc3[nH]2)CC1,,27,136,
c1ccc(N2CCN(CCc3nc4ccccc4[nH]3)CC2)nc1,,62,23,
c1cnc(N2CCN(Cc3nc4ccccc4[nH]3)CC2)nc1,,49,44.8,Effective dose [3]: 0.1 µM/kg; Activity [4]: 85%

# From ChEMBL document CHEMBL1148372 (J Med Chem, 2004)
